The values that follow come from PMC10872764 (Journal of controlled release : official journal of the …, 2023).

The conditions of data set [1]: cited from earlier work.
Data set [2] has as its target T1, ACE2 (Homo sapiens, UniProt Q9BYF1). Put plainly: Activity of recombinant ACE2 with Zn chelation by DTPA. The format is biochemical. To be noted: 25 μg/mL H4 (200 ng/mL elsewhere in the source), 25 mM DTPA, 37 °C. In outline: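 Human recombinant ACE2 was incubated at 37 °C with or without test compound (25 μg/mL in methods; 200 ng/mL in legend). Free Zn was depleted with 25 mM DTPA. Activity was read by fluorogenic Mca-YVADAPK(Dnp)-OH cleavage (ex 330/em 405 nm) in MES/NaCl/ZnCl2/Brij-35 buffer, pH 6.5. Each dot is one treatment well; one-way ANOVA.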
Target sequence in this assay (Q9BYF1 18-805): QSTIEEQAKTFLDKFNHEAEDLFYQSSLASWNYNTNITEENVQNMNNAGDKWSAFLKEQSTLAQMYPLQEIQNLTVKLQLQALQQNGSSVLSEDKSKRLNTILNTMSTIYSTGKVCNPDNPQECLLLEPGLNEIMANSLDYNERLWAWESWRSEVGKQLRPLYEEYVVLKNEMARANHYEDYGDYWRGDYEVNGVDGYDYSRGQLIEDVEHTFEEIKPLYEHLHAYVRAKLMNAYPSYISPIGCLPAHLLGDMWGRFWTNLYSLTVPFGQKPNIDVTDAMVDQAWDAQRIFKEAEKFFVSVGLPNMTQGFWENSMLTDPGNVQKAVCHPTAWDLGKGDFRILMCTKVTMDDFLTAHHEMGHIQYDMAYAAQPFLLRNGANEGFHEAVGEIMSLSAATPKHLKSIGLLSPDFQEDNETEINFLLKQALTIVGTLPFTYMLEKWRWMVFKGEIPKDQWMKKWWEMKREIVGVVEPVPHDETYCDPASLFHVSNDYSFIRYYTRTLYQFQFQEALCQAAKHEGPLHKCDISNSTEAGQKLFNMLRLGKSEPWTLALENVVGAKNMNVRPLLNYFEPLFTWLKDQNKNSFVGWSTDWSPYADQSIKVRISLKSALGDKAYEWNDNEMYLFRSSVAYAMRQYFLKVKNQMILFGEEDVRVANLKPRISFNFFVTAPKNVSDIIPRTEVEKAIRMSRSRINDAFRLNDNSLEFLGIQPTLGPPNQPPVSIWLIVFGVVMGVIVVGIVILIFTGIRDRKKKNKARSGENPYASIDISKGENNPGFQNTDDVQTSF

Data set [3] has as its system P. aeruginosa induced bacterial pneumonia. The data set can be described thus: P. aeruginosa induced bacterial pneumonia model, wild-type mice. Format: in vivo, mouse. The note with it: wild-type mice infected with P. aeruginosa; treatment 18 h after inoculation. The gist of the method: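 In wild-type C57BL/6 mice, P. aeruginosa was instilled intratracheally via tracheal intubation. Test compound (10 mg/kg) was given by nasal instillation 18 h after inoculation, and lungs were collected 30 h later (48 h post-infection). Lung sections were H&E-stained; n = 5 per group; one-way ANOVA with multiple comparisons.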

A short description of the next data set: Water solubility. Format: physicochemical.
The next data set deals with ACE2 gene expression. The data set can be described thus: ACE2 mRNA in Calu-3 cells by quantitative real-time PCR. The note with it: 25 μg/mL H4, varying durations. Format: cell-based, human.
For data set [4], the system named is P. aeruginosa induced bacterial pneumonia. The data set can be described thus: P. aeruginosa induced bacterial pneumonia model, global ACE2 knockout. The note with it: Ace2-/- mice infected with P. aeruginosa, H4 treatment, n = 3. The format is in vivo, mouse. In outline:
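Ace2−/− mice were given P. aeruginosa by intratracheal instillation via tracheal intubation, with test compound 18 h after inoculation and samples taken 30 h later; n = 3 per group. Endpoints: body weight at sacrifice, lung H&E, lung IFNγ, MPO immunofluorescence, and BAL flow cytometry (Fc block 20 min at 4 °C, viability dye, CD45+CD11b+Ly6G+ live cells).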

Data set [5] addresses T1, ACE2. The data set can be described thus: ACE2 activity in culture medium of Calu-3 cells. Format: cell-based.
Target sequence in this assay (Q9BYF1 18-708 limits assumed): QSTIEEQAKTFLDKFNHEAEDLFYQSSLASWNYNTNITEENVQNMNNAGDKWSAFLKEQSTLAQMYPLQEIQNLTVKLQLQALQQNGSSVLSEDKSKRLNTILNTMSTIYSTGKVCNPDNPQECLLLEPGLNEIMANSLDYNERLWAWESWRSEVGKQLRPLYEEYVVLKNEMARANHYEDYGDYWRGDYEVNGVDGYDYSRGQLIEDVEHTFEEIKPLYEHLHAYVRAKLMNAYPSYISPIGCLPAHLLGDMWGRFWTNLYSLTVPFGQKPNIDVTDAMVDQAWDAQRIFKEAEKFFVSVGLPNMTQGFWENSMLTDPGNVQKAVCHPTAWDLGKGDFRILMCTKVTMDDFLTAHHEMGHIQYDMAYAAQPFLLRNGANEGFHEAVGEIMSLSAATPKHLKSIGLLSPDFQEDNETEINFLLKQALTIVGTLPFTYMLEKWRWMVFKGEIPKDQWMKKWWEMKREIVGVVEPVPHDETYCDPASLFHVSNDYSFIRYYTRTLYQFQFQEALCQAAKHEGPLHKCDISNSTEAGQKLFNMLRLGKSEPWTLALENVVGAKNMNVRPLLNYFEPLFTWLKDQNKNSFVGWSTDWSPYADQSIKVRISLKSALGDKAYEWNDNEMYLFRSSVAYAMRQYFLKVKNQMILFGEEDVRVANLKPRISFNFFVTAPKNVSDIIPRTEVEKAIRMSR
In the next data set the test system is mouse lungs. The data set can be described thus: In vivo cytotoxicity. The note with it: mice, 2.5 mg/mL, 30 μl/mouse, nasal inhalation. The gist of the method:
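Wild-type C57/Bl6 mice received 30 μl of a 2.5 mg/ml solution of self-assembled prodrug, or saline, by nasal inhalation. Lungs were collected 48 h later per methods (18 h per results). Tissue went to histopathology, apoptotic cell counts, immunofluorescence, and ELISA/qRT-PCR for proinflammatory cytokines. At least three mice per group; experiments repeated twice.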

As for `CC(=O)NCC(=O)O.CC(=O)NCC(=O)O.N=C(N)c1ccc(N=NNc2ccc(C(=N)N)cc2)cc1` [DIZE, diminazene aceturate], the toxicity entry in data set [1] is listed as “high toxicity”.
Take `O=C(O)CN(CCN(CC(=O)O)CC(=O)O)CCN(CC(=O)O)CC(=O)O` [DTPA, diethylenetriaminepentaacetic acid]: the “ACE2 activity of recombinant ACE2” value at ACE2 [2] is “substantially diminishes ACE2 activity”.
As for `C[C@]12CC[C@@H]3c4ccc(O)cc4CC[C@H]3[C@@H]1C[C@@H](O)[C@@H]2O` [H4], in data set [3], the “lung histopathology (H&E)” value was “alleviated histopathology”. In the data set “Water solubility” (water, 25 °C, no method or source printed), this compound gave a dissolution in water of 0.5 mg/mL. Further, the “ACE2 mRNA levels” value in the data set on ACE2 gene expression is “did not induce ACE2 gene expression”. In data set [4], the body weight recovery result was “no discernible effects”; the “lung histopathology (H&E)” value is recorded as “no discernible effects”; the “neutrophil infiltration into the lungs (BAL flow cytometry, MPO staining)” value is “did not diminish neutrophil infiltration”; the “production of MIP-2” value is reported as “nor did it decrease the production of MIP-2”. Further, the “proinflammatory cytokine IFNγ in lung tissue” value in data set [4] is listed as “no discernible effects”. Also, the “ACE2 activity of recombinant ACE2” value on ACE2 [2] is recorded as “restore the ACE2 activity that had been inhibited by DTPA”. In addition, the “plateau of ACE2 activity enhancement” value at ACE2 [5] is on record as “around 50 μg/mL”. The “concentration range in which ACE2 activity is notably augmented” value at ACE2 [5] (0–500 μg/ml, 18 h, 37 °C, culture medium) fell in the range of 5 to 50 µg/mL. Besides, the “mid-effective concentration for enhancing ACE2 activity” value on ACE2 [5] (dose-dependent) was in the range of 10 to 30 µg/mL.
For `Cc1ccc(S(=O)(=O)Oc2ccc3oc4c(CO)ccc(NCCN(C)C)c4c(=O)c3c2)cc1` [XNT, xanthenone], in data set [1], the toxicity entry is given as “high toxicity”.
For “H4-Succinic Acid-Val-Val-Glu-Glu-NH2 [H4 prodrug]”, the “lung histopathology (H&E)” value in data set [3] is on record as “enhanced histology”. Besides, in the data set “Water solubility” (photographs of aqueous solutions at 1 mg/mL (Fig. 4B)), the “solubility in water compared with H4” value is reported as “improved solubility in water”. In addition, the “toxicity in the lungs” value in the data set on mouse lungs was “non-detectable toxicity”. Also, in the data set on mouse lungs (ELISA and qRT-PCR), the “pro-inflammatory cytokine levels in lung tissues” value is on record as “no surge in pro-inflammatory cytokine levels”.
